# Published values from different studies.
# Compare with care: the assays were run in different laboratories.
# Target: Serine/threonine-protein kinase WNK3 (WNK3, Homo sapiens, UniProt Q9BYP7)
Structure (SMILES),observed,action,method,tested at,quantity,value
C[C@H](c1ccnc(Nc2nc3ccc(-c4cc(N(C)C)ncn4)cc3[nH]2)c1)N1CCN(C(=O)CC(F)(F)F)CC1,cell-free assay,,competition with immobilised ligand,0.1 µM,remaining binding,100%
Cc1sc(C(=O)NC2COC2)cc1-n1cc(NC(=O)Nc2c(F)cccc2Cl)cn1,enzyme activity,inhibitor,,10 µM,remaining activity,102%
O=C1NC(=O)c2cc(Nc3ccc(F)cc3)c(Nc3ccc(F)cc3)cc21,cell-free assay,,,0.5 µM,remaining signal,92.7%
O=C(NCCCC1CCCCC1)c1ccc(CNC(=O)c2cnn(-c3ccccc3)c2C(F)(F)F)cc1,cell-free assay,,competition with immobilised ligand,0.1 µM,remaining binding,100%
CNC(=O)c1cc(Oc2ccc(NC(=O)Nc3ccc(Cl)c(C(F)(F)F)c3)cc2)ccn1,enzyme activity,inhibitor,,0.3 µM,inhibition,-6%
Cc1cnc(NC2CCOCC2)nc1-n1cnc(C(=O)NC(CN)c2cc(F)cc(Cl)c2)c1 (centres unmarked),enzyme activity,inhibitor,radiometric,1 µM,remaining activity,103%
CCCS(=O)(=O)Nc1ccc(F)c(C(=O)c2c[nH]c3ncc(-c4ccc(Cl)cc4)cc23)c1F,enzyme activity,inhibitor,,1 µM,inhibition,< 10%
CCN(CC)c1ccc(C2=NNC(=O)CC2C)cc1[N+](=O)[O-] (centres unmarked),enzyme activity,inhibitor,,10 µM,remaining activity,105%
Cc1ccc(Nc2nccc(N(C)c3ccc4c(C)n(C)nc4c3)n2)cc1S(N)(=O)=O,enzyme activity,inhibitor,,0.3 µM,inhibition,-4%
CC(C)(C)c1nc(-c2cccc(NS(=O)(=O)c3c(F)cccc3F)c2F)c(-c2ccnc(N)n2)s1,enzyme activity,inhibitor,radiometric,1 µM,remaining activity,89%
CCCOc1ccc(OC)c(F)c1C(=O)c1ccc(C(=O)N[C@@H]2CNC[C@H]2NC(=O)c2ccc3[nH]ncc3c2)cc1,enzyme activity,inhibitor,,10 µM,remaining activity,95%
CNCc1ccccc1-c1csc([C@@H](C)Nc2nc(C)nc3cc(OC)c(OC)cc23)c1,cell-free assay,,competition with immobilised ligand,1 µM,remaining binding,100%
Cc1cc(NC(=O)c2cccc3cc(-c4cccc5[nH]nc(N)c45)ccc23)ccc1F,enzyme activity,inhibitor,,0.1 µM,activity vs control,93%
O=c1nc(-c2ccccn2)sc2ccccc12,binding,,competition with immobilised ligand,1 µM,remaining binding,100%
Cc1ccc(NC(=O)c2ccc(C)c(C(F)(F)F)c2)cc1C#Cc1nn(C2CCC(O)CC2)c2ncnc(N)c12 (centres unmarked),cell-free assay,,,10 µM,remaining signal,39%
CN(C)C(=O)Cn1cc(-c2nc([C@@](C)(c3ccc(-c4cnc(N)nc4)cc3)C3CC3)no2)cn1,cell-free assay,,competition with immobilised ligand,1 µM,remaining binding,76%
CCN(CC)CCNC(=O)c1c(C)[nH]c(/C=C2\C(=O)Nc3ccc(F)cc32)c1C,enzyme activity,inhibitor,,0.3 µM,inhibition,-4%
